In data set [1] the test system is Rattus norvegicus. Description: Central dopamine receptor stimulating activity in Sprague-Dawley rat assessed as reduction in DOPA accumulation in limbic region of brain at 2 umol/kg, sc by spectrophotometric method. The data set is classed as functional. As to conditions: Limbic system. The procedure, abridged:
(§1)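 Male Sprague-Dawley rats (200-350 g), reserpinized. Compounds dissolved in saline immediately before use, neutral pH, 10 mL/kg, given sc over a dose range. Aromatic-L-amino-acid decarboxylase inhibited (100 mg/kg). Dopa and 5-HTP accumulation measured spectrophotometrically in striatum, limbic forebrain and remaining hemispheral portions. ED50 = dose giving 50% of maximal reduction versus control portions, estimated from dose-response curves. Experiments run 9–12 a.m.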

The test system of data set [2] is Rattus norvegicus. Description: Central dopamine receptor stimulating activity in Sprague-Dawley rat assessed as reduction in DOPA accumulation in striatum of brain at 2 umol/kg, sc by spectrophotometric method. The data set is classed as functional. The procedure, abridged: as §1
In data set [3] the test system is Rattus norvegicus. Briefly: Central noradrenaline receptor stimulating activity in Sprague-Dawley rat assessed as reduction in DOPA accumulation in hemispheral portion of cerebrum at 2 umol/kg, sc by spectrophotometric method. It counts as functional, organism-based. The procedure, abridged: as §1
Data set [4] concerns Rattus norvegicus. Briefly: Central serotonin receptor stimulating activity in Sprague-Dawley rat assessed as reduction in 5-HTP accumulation in limbic region of brain at 2 umol/kg, sc by spectrophotometric method. It counts as functional, organism-based. As to conditions: Limbic system. The procedure, abridged:
as §1

The subject of data set [5] is Rattus norvegicus. Description: Central serotonin receptor stimulating activity in Sprague-Dawley rat assessed as reduction in 5-HTP accumulation in striatum of brain at 2 umol/kg, sc by spectrophotometric method. It counts as functional, organism-based. The procedure, abridged: as §1
The test system of data set [6] is Rattus norvegicus. Description: Central serotonin receptor stimulating activity in Sprague-Dawley rat assessed as reduction in 5-HTP accumulation in hemispheral portion of cerebrum at 2 umol/kg, sc by spectrophotometric method. The data set is classed as functional, organism-based. The procedure, abridged:
as §1

The subject of data set [7] is Rattus norvegicus. Briefly: Central dopamine receptor stimulating activity in reserpenized Sprague-Dawley rat assessed as duration of action of motor activity at 2 umol/kg, sc measured 6 hrs post-reserpine challenge by motility meter analysis. It counts as functional. The procedure, abridged: (§2)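 Male Sprague-Dawley rats (200-350 g) given reserpine 10 mg/kg ip 6 h before testing. Drug in saline, 2 µmol/kg sc in the neck. Rats then placed singly in photocell motility meters. Counts recorded per 5-min period until effect ceased (<10 counts/5 min), giving duration and AUC. Means of four to six recordings. Testing 1–6 p.m.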

Data set [8] deals with Rattus norvegicus. Description: Central dopamine receptor stimulating activity in reserpenized Sprague-Dawley rat assessed as latency period of motor activity at 2 umol/kg, sc measured 6 hrs post-reserpine challenge by motility meter analysis. The data set is classed as functional. The procedure, abridged:
as §2

For data set [9], the system named is Rattus norvegicus. Briefly: Central dopamine receptor stimulating activity in reserpenized Sprague-Dawley rat assessed as duration of action of motor activity at 20 umol/kg, po administered via stomach tube measured 6 hrs post-reserpine challenge by motility meter analysis. It counts as functional. The procedure, abridged: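 Male Sprague-Dawley rats (200-350 g) given reserpine 10 mg/kg ip 6 h before testing. Drug in saline, 20 µmol/kg po by stomach tube. Rats then placed singly in photocell motility meters. Counts recorded per 5-min period until effect ceased (<10 counts/5 min) to give duration of action. Testing 1–6 p.m.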

The subject of data set [10] is Rattus norvegicus. Description: Toxicity in sc dosed Sprague-Dawley rat assessed as gross behaviour at ED50. It counts as organism-based. As to conditions: in vivo.

What is called ED50 is the dose at which the effect has come halfway, by size or by number of responders.

The source made the active and inactive calls. No cut-off for these calls is given here.

As to `Br.CCCN(CCC)C1CCc2c(O)cccc2C1` (stereo not given), the ED50 worked out at 0.011 µmol/kg in the data set on Rattus norvegicus [1] and 0.009 µmol/kg in the data set on Rattus norvegicus [2]. Besides, the result in the data set on Rattus norvegicus [3], in the data set on Rattus norvegicus [4], with Rattus norvegicus [5] and in the data set on Rattus norvegicus [6] was inactive. In addition, the values for the Time in the data set on Rattus norvegicus [7], with Rattus norvegicus [8] and in the data set with Rattus norvegicus [9] were 127 min, 0 min and 121 min, respectively. Moreover, in the data set with Rattus norvegicus [10], the Activity entry is recorded as “Non-toxic”.

Take `CN1CCc2cccc3c2[C@H]1Cc1ccc(O)c(O)c1-3` [APOMORPHINE]: the median effective dose (ED50) in the data set with Rattus norvegicus [1] worked out at 0.19 µmol/kg; in the data set with Rattus norvegicus [2], 0.22 µmol/kg. For the same molecule, the Time is 60 min with Rattus norvegicus [7], 0 min in the data set on Rattus norvegicus [8] and 33 min in the data set with Rattus norvegicus [9].

`Br.CCCCN(CC)C1CCc2c(O)cccc2C1` (stereo not given): the values for the ED50 with Rattus norvegicus [1] and in the data set with Rattus norvegicus [2] were 0.03 µmol/kg and 0.035 µmol/kg, respectively. The result in the data set with Rattus norvegicus [3], in the data set with Rattus norvegicus [4], in the data set with Rattus norvegicus [5] and with Rattus norvegicus [6] was inactive. Further, the results for the Time with Rattus norvegicus [7], in the data set with Rattus norvegicus [8] and in the data set with Rattus norvegicus [9] were 118 min, 0 min and 63 min, respectively. Moreover, the Activity result in the data set on Rattus norvegicus [10] is “Non-toxic”.

As to `Br.CCCCN(CCC)C1CCc2c(O)cccc2C1` (stereo not given), the ED50 with Rattus norvegicus [1] was determined as 0.011 µmol/kg; with Rattus norvegicus [2], 0.014 µmol/kg. The result in the data set with Rattus norvegicus [3], with Rattus norvegicus [4], in the data set on Rattus norvegicus [5] and with Rattus norvegicus [6] was inactive. Moreover, the results for the Time in the data set with Rattus norvegicus [7], with Rattus norvegicus [8] and with Rattus norvegicus [9] were 158 min, 0 min and 117 min, respectively. In addition, the Activity result in the data set on Rattus norvegicus [10] is reported as “Non-toxic”.

Consider `Br.CCCN(CC)C1CCc2c(O)cccc2C1` (stereo not given), for which the ED50 in the data set with Rattus norvegicus [1] stood at 0.024 µmol/kg; with Rattus norvegicus [2], 0.017 µmol/kg. Moreover, the outcome in the data set with Rattus norvegicus [3], in the data set on Rattus norvegicus [4], in the data set with Rattus norvegicus [5] and in the data set on Rattus norvegicus [6] was inactive. In addition, the results for the Time with Rattus norvegicus [7], in the data set with Rattus norvegicus [8] and in the data set with Rattus norvegicus [9] were 82 min, 0 min and 40 min, respectively. Besides, the Activity result with Rattus norvegicus [10] was “Non-toxic”.

Take `Br.CCN(C)C1CCc2c(O)cccc2C1` (stereo not given): the ED50 in the data set on Rattus norvegicus [1] is 0.074 µmol/kg; in the data set on Rattus norvegicus [2] it was 0.053 µmol/kg. Besides, the result in the data set on Rattus norvegicus [3], with Rattus norvegicus [4], in the data set on Rattus norvegicus [5] and in the data set on Rattus norvegicus [6] was inactive. In addition, the values for the Time in the data set on Rattus norvegicus [7] and in the data set with Rattus norvegicus [8] were 31 min and 3 min, respectively. Also, the Activity result with Rattus norvegicus [10] is given as “Non-toxic”.

Consider `CCCN(CCC)C1CCc2c(cccc2OC)C1.Cl` (stereo not given), for which the ED50 in the data set on Rattus norvegicus [1] was 0.013 µmol/kg; in the data set on Rattus norvegicus [2], 0.018 µmol/kg. Moreover, the result in the data set on Rattus norvegicus [3], in the data set on Rattus norvegicus [4], in the data set on Rattus norvegicus [5] and in the data set with Rattus norvegicus [6] was inactive. Further, the values for the Time in the data set with Rattus norvegicus [7] and in the data set with Rattus norvegicus [8] were 122 min and 15 min, respectively. For the same molecule, the Activity result in the data set with Rattus norvegicus [10] is “Non-toxic”.

Turning to `CCCCN(CCC)C1CCc2c(cccc2OC)C1.Cl` (stereo not given), the ED50 turned out to be 0.04 µmol/kg in the data set with Rattus norvegicus [1] and 0.036 µmol/kg with Rattus norvegicus [2]. Moreover, the outcome with Rattus norvegicus [3], in the data set on Rattus norvegicus [4], in the data set with Rattus norvegicus [5] and with Rattus norvegicus [6] was inactive. Besides, the results for the Time with Rattus norvegicus [7] and in the data set on Rattus norvegicus [8] were 106 min and 14 min, respectively. Moreover, in the data set on Rattus norvegicus [10], the Activity entry is listed as “Non-toxic”.

In the case of `Br.CCN(CC)C1CCc2c(O)cccc2C1` (stereo not given), the values for the 50% effective dose (ED50) in the data set with Rattus norvegicus [1] and in the data set with Rattus norvegicus [2] were 0.077 µmol/kg and 0.071 µmol/kg, respectively. Moreover, the result in the data set on Rattus norvegicus [3], with Rattus norvegicus [4], in the data set on Rattus norvegicus [5] and with Rattus norvegicus [6] was inactive. Besides, the Time in the data set with Rattus norvegicus [7] came to 54 min; with Rattus norvegicus [8], 0 min. For the same molecule, in the data set on Rattus norvegicus [10], the Activity result was “Non-toxic”.

As for `CCCN(CC)C1CCc2c(cccc2OC)C1.Cl` (stereo not given), the ED50 stood at 0.065 µmol/kg in the data set on Rattus norvegicus [1] and 0.062 µmol/kg in the data set with Rattus norvegicus [2]. In addition, the result in the data set on Rattus norvegicus [3], in the data set with Rattus norvegicus [4], in the data set on Rattus norvegicus [5] and in the data set with Rattus norvegicus [6] was inactive. Moreover, the Time in the data set with Rattus norvegicus [7] was found to be 96 min; with Rattus norvegicus [8], 13 min. In the data set with Rattus norvegicus [10], the Activity entry is on record as “Non-toxic”.

(Values after ChEMBL document CHEMBL3227985, “N-Alkylated 2-aminotetralins: central dopamine-receptor stimulating activity” (J Med Chem, 1979).)
